Experimental data from different studies.
Lines come from different studies, so protocols differ.
Target: Serine/threonine-protein kinase PAK 1 (PAK1, Homo sapiens, UniProt Q13153)

SMILES	test	setting	remaining binding [%]
CCN1CCN(Cc2ccc(C(=O)Nc3ccc(C)c(Oc4ccc5c(c4)CC(=O)N5)c3)cc2C(F)(F)F)CC1	binding, competition with immobilised ligand	1 µM	100
FC(F)(F)c1ccc2c(c1)nc(-c1cccnc1)n2C1CC1	cell-free assay, competition with immobilised ligand	1 µM	100
O=C(c1ccc(Nc2nccc(-c3cc4ccccc4s3)n2)cc1)N1CCC(N2CCCC2)CC1	binding, competition with immobilised ligand	1 µM	80
CN(C)c1ncnc(-c2ccc3nc(Nc4cc(CN5CCN(C(=O)CC(F)(F)F)CC5)ccn4)[nH]c3c2)c1Cl	cell-free assay, competition with immobilised ligand	1 µM	100
C[C@@H](c1ccc(-n2cnc3c(N)ncnc32)cc1)N1CCc2nn(C)c(Cc3ccccc3)c2C1=O	binding, competition with immobilised ligand	0.1 µM	97
COc1ccnn2ncc(-c3ccnc(N(C)C)n3)c12	binding	1 µM	79
CN(C)C(=O)Cn1cc(-c2nc(C3(c4ccc(-c5cnc(N)nc5)cc4)CC3)no2)cn1	cell-free assay, competition with immobilised ligand	1 µM	100
N[C@@H]1CCN(c2nccc(-c3cnn4ncccc34)n2)C1	binding	1 µM	100
CNC(=O)[C@@H]1CC[C@@H](n2c(-c3ccc4cnccc4c3)nc3ccc(C(=O)NCc4cccc(C(N)=O)c4)cc32)C1	binding, competition with immobilised ligand	1 µM	100
CN(C)c1nccc(-c2cnc3ncccn23)n1	binding	1 µM	91
NS(=O)(=O)c1cc(NC(=O)Cc2ccccc2)ccc1Oc1cccc(Cl)c1	cell-free assay, competition with immobilised ligand	1 µM	88
CC1CCCN1c1nccc(-c2cnn3ncccc23)n1 (stereo not drawn)	binding	1 µM	100
N#Cc1ccccc1CSc1nnc2c(n1)[nH]c1ccccc12	binding, competition with immobilised ligand	10 µM	80
O=C(NCC1CCOCC1)c1n[nH]cc1NC(=O)c1c(F)cccc1F	binding, competition with immobilised ligand	1 µM	100
Cc1cnc(Nc2ccc(C(=O)N3CCC(N4CCCC4)CC3)cc2)nc1-c1cc2ccccc2s1	binding, competition with immobilised ligand	1 µM	98
Cc1cnn2ncc(-c3ccnc(N(C)C)n3)c2c1	binding	1 µM	71
CO[C@@H](C)c1c(Nc2ccc([C@H](N(C)C(=O)C3CCS(=O)(=O)CC3)C(F)(F)F)cc2)cnc2cc(Cl)nn12	cell-free assay, competition with immobilised ligand	1 µM	74
CN(C)c1ncc(F)c(-c2cnn3ncccc23)n1	binding	1 µM	87
COc1cc(-c2cn(C3CCc4c(F)cccc4N(CC(F)(F)F)C3=O)nn2)ccc1-n1cnc(C)c1 (stereo not drawn)	cell-free assay, competition with immobilised ligand	1 µM	93
O=C(NCCCN1CCOCC1)c1ccc(Nc2nccc(-c3cc4ccccc4s3)n2)cc1	binding, competition with immobilised ligand	1 µM	84
COc1cnc(Nc2cccc(S(N)(=O)=O)c2)nc1N1CCN(c2ccccc2)C(=O)C1	binding, competition with immobilised ligand	1 µM	100
C[C@@H]1CN(c2ccc3ncc(-c4ccc5[nH]nc(C6CC6)c5c4)n3n2)C[C@H](C)O1	binding, competition with immobilised ligand	0.5 µM	98
CO[C@H]1CC[C@H](CNc2ccc(S(=O)(=O)NC(=O)c3ccc(N4CCN(CC5=C(c6ccc(Cl)cc6)CC(C)(C)CC5)CC4)cc3Oc3cnc4[nH]ccc4c3)cc2[N+](=O)[O-])CC1	cell-free assay, competition with immobilised ligand	1 µM	78
CN(c1nccc(-c2cnn3ncccc23)n1)C1CC1	binding	1 µM	100
